IC50 and inhibition data for 1 molecule are collected here from ChEMBL document CHEMBL4371044, “Celastrol Promotes Weight Loss in Diet-Induced Obesity by Inhibiting the Protein Tyrosine Phosphatases PTP1B and TCPTP in the Hypothalamus” (J Med Chem, 2018).

Calls of active or inactive are those of the source. The rule behind the calls is not given here.

The target in assay [1] is T1, Tyrosine-protein phosphatase non-receptor type 1 (Homo sapiens, UniProt P18031).
T1 sequence (P18031 whole entry): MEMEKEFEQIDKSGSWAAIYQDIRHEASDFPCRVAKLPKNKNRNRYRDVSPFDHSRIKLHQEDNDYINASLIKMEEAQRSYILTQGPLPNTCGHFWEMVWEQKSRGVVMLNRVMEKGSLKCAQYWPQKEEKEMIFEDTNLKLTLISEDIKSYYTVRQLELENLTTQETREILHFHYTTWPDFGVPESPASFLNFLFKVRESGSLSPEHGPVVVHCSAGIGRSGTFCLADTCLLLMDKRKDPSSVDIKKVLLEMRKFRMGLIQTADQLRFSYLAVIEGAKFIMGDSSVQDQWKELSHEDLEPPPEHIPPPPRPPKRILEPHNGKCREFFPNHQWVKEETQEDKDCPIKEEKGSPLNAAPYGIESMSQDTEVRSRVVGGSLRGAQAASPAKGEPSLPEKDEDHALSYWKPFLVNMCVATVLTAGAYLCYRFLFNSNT
Briefly: Inhibition of human N-terminal His6-tagged PTP1B catalytic domain (1 to 298 residues) expressed in Escherichia coli strain Rosetta2 (DE3) using DiFMUP as substrate preincubated for 10 mins followed by substrate addition and measured after 10 mins by fluorescence assay. In short, it runs like this:
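Tag-cleaved, SEC-purified enzyme at 1 nM, preincubated 10 min with compound at 15 concentrations from 0–500 μM (5% DMSO final) in 25 mM Bis-Tris propane pH 7.5, 50 mM NaCl, 2 mM EDTA. DiFMUP added at each construct's Km (10, 7, 10, 9 μM for PTP1B1−298, PTP1B1−393, TCPTP1−296, TCPTP1−336). Read ex 358/em 455 nm continuously 10 min at 37 °C; triplicate; log(inhibitor)-response fit.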

The target of assay [2] is T2, Tyrosine-protein phosphatase non-receptor type 2 (Homo sapiens) (UniProt P17706).
T2 sequence (whole entry): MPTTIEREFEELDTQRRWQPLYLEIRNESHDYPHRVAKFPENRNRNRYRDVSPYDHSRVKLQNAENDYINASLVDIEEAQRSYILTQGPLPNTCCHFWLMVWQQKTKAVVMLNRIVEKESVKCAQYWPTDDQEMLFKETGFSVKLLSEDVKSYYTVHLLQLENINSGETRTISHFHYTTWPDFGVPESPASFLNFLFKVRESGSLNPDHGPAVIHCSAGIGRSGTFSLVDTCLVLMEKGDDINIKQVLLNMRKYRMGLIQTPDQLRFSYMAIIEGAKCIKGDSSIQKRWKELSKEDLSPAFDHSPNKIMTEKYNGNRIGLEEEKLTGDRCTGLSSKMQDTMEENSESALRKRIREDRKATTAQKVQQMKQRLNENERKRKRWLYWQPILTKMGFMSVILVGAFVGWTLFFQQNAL
Briefly: Inhibition of human N-terminal His6-tagged TCPTP catalytic domain (1 to 336 residues) expressed in Escherichia coli strain Rosetta2 (DE3) up to 500 uM using pNPP as substrate preincubated for 10 mins followed by substrate addition and measured after 10 mins by […].

`CC1=C(O)C(=O)C=C2C1=CC=C1[C@@]2(C)CC[C@@]2(C)[C@@H]3C[C@](C)(C(=O)O)CC[C@]3(C)CC[C@]12C` [CELASTROL] had an IC50 in assay [1] of 4.8 µM. Moreover, the inhibition result in assay [2] was “Active”.
